# ChEMBL document CHEMBL1143425, “Paradoxical growth effect of caspofungin observed on biofilms and planktonic cells of five different Candida species” (2007)
# Activity calls are given as the source filed them.
# Assays:
# Candida orthopsilosis [1] = assay: Antimicrobial activity against Candida orthopsilosis BR-A35 grown as biofilm assessed as concentration producing paradoxical growth after 48 hrs by XTT reduction assay; assay type: functional
# Outline: (§1)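 Sabouraud-grown cells were shaken overnight (18 h, 120 rpm, 35°C) in RPMI 1640 with MOPS at pH 7.0, then washed and set at ~1 × 10^7 cells/ml. Attachment lasted 1.5 h at 37°C, and growth ran 24 h before challenge. Caspofungin was added in RPMI at 2–1,024 μg/ml (10 doublings) for 48 h at 35°C with shaking. XTT-menadione was read at 490 nm after 1 h at 35°C in the dark, with blank wells subtracted. MIC was taken as 50% reduction versus drug-free wells, and PG as >50% of control above MIC. Assays were run in duplicate.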
# Candida parapsilosis [2] = assay: Antimicrobial activity against Candida parapsilosis 22019 grown as biofilm assessed as concentration producing paradoxical growth after 48 hrs by XTT reduction assay; assay type: functional; outline: as §1
# Candida orthopsilosis [3] = assay: Antimicrobial activity against Candida orthopsilosis BR-A38 grown as planktonic cell assessed as concentration producing paradoxical growth after 48 hrs by XTT reduction assay; assay type: functional
# Outline: (§2)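 Planktonic cells were tested by CLSI M27-A2 broth microdilution with caspofungin in water, incubated 48 h. XTT-menadione was added to each well, plates were held 1 h at 35°C in the dark and centrifuged, and supernatant absorbance was read at 490 nm. MIC was defined as 50% decrease in metabolic activity versus drug-free control. PG was defined as ≥20% of control activity at concentrations above MIC.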
# Candida tropicalis [4] = assay: Antimicrobial activity against Candida tropicalis BR-A14 grown as planktonic cell after 48 hrs by XTT reduction assay; assay type: functional
# Outline: (§3)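 Planktonic broth microdilution followed CLSI M27-A2, with caspofungin dissolved in water. After 48 h, XTT-menadione was added to each well and plates were incubated 1 h at 35°C in the dark. Cells were pelleted by centrifugation and the supernatant was read at 490 nm. MIC was the lowest concentration giving a 50% drop in metabolic activity versus the drug-free control. PG was ≥20% of drug-free activity above the MIC.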
# Candida tropicalis [5] = assay: Antimicrobial activity against Candida tropicalis BR-A9 grown as planktonic cell after 48 hrs by XTT reduction assay; assay type: functional
# Outline: (§4)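 Planktonic broth microdilution followed CLSI M27-A2, with caspofungin dissolved in water. After 48 h, XTT-menadione was added to the wells and plates were kept 1 h at 35°C in the dark. Plates were then centrifuged and supernatant A490 was read. MIC was the lowest concentration giving a 50% decrease in metabolic activity versus drug-free control. Paradoxical growth was defined as ≥20% of control activity above the MIC.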
# Candida metapsilosis [6] = assay: Antimicrobial activity against Candida metapsilosis BR-A43 grown as biofilm after 48 hrs by XTT reduction assay; assay type: functional; conditions: Lodderomyces metapsilosis; outline: as §1
# Candida orthopsilosis [7] = assay: Antimicrobial activity against Candida orthopsilosis BR-A34 grown as biofilm after 48 hrs by XTT reduction assay; assay type: functional; conditions: Lodderomyces orthopsilosis
# Outline: (§5)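 Isolates were grown on Sabouraud agar (30°C, 24 h), then overnight in RPMI 1640 with MOPS, pH 7.0, at 35°C with shaking. Cells were washed and set to ~1 × 10^7 cells/ml, attached 1.5 h at 37°C, and grown 24 h. Biofilms were then exposed to caspofungin in 10 twofold dilutions (2–1,024 μg/ml) for 48 h at 35°C with shaking. Read-out was XTT-menadione, 1 h, 35°C, dark, A490, cell-free blank subtracted. MIC was the 50% drop in activity versus drug-free control. Tested in duplicate.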
# Candida tropicalis [8] = assay: Antimicrobial activity against Candida tropicalis BR-A8 grown as biofilm after 48 hrs by XTT reduction assay; assay type: functional; outline: as §5
# Candida metapsilosis [9] = assay: Antimicrobial activity against Candida metapsilosis BR-A43 grown as planktonic cell after 48 hrs by XTT reduction assay; assay type: functional; conditions: Lodderomyces metapsilosis; outline: as §2
# Candida orthopsilosis [10] = assay: Antimicrobial activity against Candida orthopsilosis BR-A38 grown as planktonic cell after 48 hrs by XTT reduction assay; assay type: functional; conditions: Lodderomyces orthopsilosis; outline: as §4
# Candida metapsilosis [11] = assay: Effect on morphology in Candida metapsilosis grown as biofilm assessed as inhibition of hyphae and pseudohyphae at 16 ug/ml after 48 hrs; assay type: functional, organism-based
# Outline: (§6)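 Biofilms formed in RPMI 1640 wells were exposed to caspofungin for 48 h and compared with drug-free control wells. Wells were examined in the plate under an inverted light microscope at ×200 and photographed.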
# Candida parapsilosis [12] = assay: Antimicrobial activity against Candida parapsilosis BR-A26 grown as planktonic cell assessed as concentration producing paradoxical growth after 48 hrs by XTT reduction assay; assay type: functional; outline: as §3
# Candida albicans [13] = assay: Antimicrobial activity against Candida albicans BR-A7 grown as planktonic cell assessed as paradoxical growth after 48 hrs by XTT reduction assay; assay type: functional, organism-based; outline: as §2
# Candida tropicalis [14] = assay: Antimicrobial activity against Candida tropicalis BR-A24 grown as planktonic cell assessed as paradoxical growth after 48 hrs by XTT reduction assay; assay type: functional, organism-based; outline: as §3
# Candida tropicalis [15] = assay: Antimicrobial activity against Candida tropicalis BR-A14 grown as planktonic cell assessed as concentration producing paradoxical growth after 48 hrs by XTT reduction assay; assay type: functional; outline: as §3
# Candida metapsilosis [16] = assay: Antimicrobial activity against Candida metapsilosis BR-A43 grown as planktonic cell assessed as paradoxical growth after 48 hrs by XTT reduction assay; assay type: functional, organism-based; outline: as §2
# Candida albicans [17] = assay: Antimicrobial activity against Candida albicans BR-A7 grown as planktonic cell after 48 hrs by XTT reduction assay; assay type: functional; outline: as §4
# Candida orthopsilosis [18] = assay: Antimicrobial activity against Candida orthopsilosis BR-A33 grown as planktonic cell assessed as paradoxical growth after 48 hrs by XTT reduction assay; assay type: functional, organism-based; outline: as §2
# Candida albicans [19] = assay: Antimicrobial activity against Candida albicans BR-A2 grown as planktonic cell after 48 hrs by XTT reduction assay; assay type: functional; outline: as §4
# Candida parapsilosis [20] = assay: Effect on morphology in Candida parapsilosis grown as planktonic cells assessed as inhibition of hyphae and pseudohyphae at 16 ug/ml after 48 hrs; assay type: functional, organism-based
# Outline: (§7)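 Cells were taken from caspofungin-containing and drug-free wells of the planktonic broth microdilution test after 48 h. They were examined by light microscopy at ×400.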
# Candida parapsilosis [21] = assay: Effect on morphology in Candida parapsilosis grown as biofilm assessed as inhibition of hyphae and pseudohyphae at 128 ug/ml after 48 hrs; assay type: functional, organism-based; outline: as §6
# Candida orthopsilosis [22] = assay: Effect on morphology in Candida orthopsilosis grown as planktonic cells assessed as inhibition of hyphae and pseudohyphae at 64 ug/ml after 48 hrs; assay type: functional, organism-based; outline: as §7
# Candida parapsilosis [23] = assay: Antimicrobial activity against Candida parapsilosis BR-A25 grown as planktonic cell assessed as concentration producing paradoxical growth after 48 hrs by XTT reduction assay; assay type: functional; outline: as §3
# Candida tropicalis [24] = assay: Antimicrobial activity against Candida tropicalis BR-A20 grown as planktonic cell after 48 hrs by XTT reduction assay; assay type: functional; outline: as §3
# Candida parapsilosis [25] = assay: Antimicrobial activity against Candida parapsilosis BR-A30 grown as planktonic cell assessed as paradoxical growth after 48 hrs by XTT reduction assay; assay type: functional, organism-based; outline: as §3
# Candida metapsilosis [26] = assay: Antimicrobial activity against Candida metapsilosis BR-A42 grown as planktonic cell after 48 hrs by XTT reduction assay; assay type: functional; conditions: Lodderomyces metapsilosis; outline: as §2
# Candida tropicalis [27] = assay: Antimicrobial activity against Candida tropicalis BR-A20 grown as planktonic cell assessed as paradoxical growth after 48 hrs by XTT reduction assay; assay type: functional, organism-based; outline: as §3
compound,measurement,setting,value
CC[C@H](C)C[C@H](C)CCCCCCCCC(=O)N[C@H]1C[C@@H](O)[C@@H](NCCN)NC(=O)[C@@H]2[C@@H](O)CCN2C(=O)[C@H]([C@H](O)CCN)NC(=O)[C@H]([C@H](O)[C@@H](O)c2ccc(O)cc2)NC(=O)[C@@H]2C[C@@H](O)CN2C(=O)[C@H]([C@@H](C)O)NC1=O [CASPOFUNGIN],Activity,Candida orthopsilosis [1],16 µg/mL
same,Activity,Candida parapsilosis [2],16 µg/mL
same,Activity,Candida orthopsilosis [3],16 µg/mL
same,MIC,Candida tropicalis [4],0.5 mg/L
same,MIC,Candida tropicalis [5],1 mg/L
same,MIC,Candida metapsilosis [6],2 mg/L
same,MIC,Candida orthopsilosis [7],2 mg/L
same,MIC,Candida tropicalis [8],2 mg/L
same,MIC,Candida metapsilosis [9],2 mg/L
same,MIC,Candida orthopsilosis [10],2 mg/L
same,Activity,Candida metapsilosis [11],Active
same,Activity,Candida parapsilosis [12],16 µg/mL
same,Activity,Candida albicans [13],Active
same,Activity,Candida tropicalis [14],Active
same,Activity,Candida tropicalis [15],8 µg/mL
same,Activity,Candida metapsilosis [16],inactive
same,MIC,Candida albicans [17],0.5 mg/L
same,Activity,Candida orthopsilosis [18],inactive
same,MIC,Candida albicans [19],0.5 mg/L
same,Activity,Candida parapsilosis [20],Active
same,Activity,Candida parapsilosis [21],Active
same,Activity,Candida orthopsilosis [22],Active
same,Activity,Candida parapsilosis [23],32 µg/mL
same,MIC,Candida tropicalis [24],0.5 mg/L
same,Activity,Candida parapsilosis [25],inactive
same,MIC,Candida metapsilosis [26],1 mg/L
same,Activity,Candida tropicalis [27],Active
